# Shown are actives, neighbours in structure and some others; about 4.7% of the full set was active somewhere.
# NR3A LBD binder: binders of NR3A ligand-binding domain, primary screen, biophysical, differential scanning fluorimetry, uHTS; Glutamate receptor ionotropic, NMDA 3A (GRIN3A) ligand-binding domain; NR3A LBD differential scanning fluorimetry, Tm shift; 0% = protein alone, 100% = glycine-bound protein; Tm shift relative to glycine control, % at 25 µM; 2.5% of 340,000 active;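 active = melting temperature shift of at least 10% of the positive control shift, at one fixed dose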
# MPTP block: mitochondrial permeability transition pore inhibitors, primary screen, biochemical, isolated mouse mitochondria, absorbance. Ca2+ swelling absorbance, 30 min. inhibition, % at 10 µM. 1.4% of 360,000 active;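 active = inhibition of 50% or more, scaled per plate between neutral and stimulator controls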;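 also: 0% = DMSO wells given calcium and 100% = 1 mM EGTA wells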
# ADAM17 inh: ADAM17 inhibitors, primary screen, biochemical, QFRET | 0.83% of 370,000 active | inhibition, % at 6.95 µM | recombinant ADAM17, EDANS/DABCYL FRET peptide cleavage | Disintegrin and metalloproteinase domain-containing protein 17 (Homo sapiens), P78536 | AID 720648, 2013;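 active = inhibition above the mean of compounds lying between control limits plus 3 SD, set per campaign, cut at about 8.5% in these data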;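 also: 0% = DMSO-only wells as the low control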
# SKN-1 block: suppressors of acrylamide-induced Pgst-4::GFP reporter in worms, primary screen, SKN-1 inhibitor project, whole organism, uHTS, GFP/RFP fluorescence ratio, strain VP596 | C. elegans VP596 Pgst-4::GFP/RFP ratio, 24 h | inhibition, % at 21.8 µM | 0.49% of 360,000 active;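 active = interference check ratio from 0.5 to 1.5 plus GFP to RFP signal ratio inhibition reaching or exceeding a fixed threshold, cut at about 30% in these data, passing the limit was not always enough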
# MT1-MMP act inh: blockers of MT1-MMP proenzyme processing, primary screen, HT1080 RFP-PRO-GFP cells, GFP/RFP fluorescence. GFP/RFP ratio fluorescence, overnight; percent of plate control window, DMSO zero. Matrix metalloproteinase-14 (Homo sapiens), P50281. 0.061% of 360,000 active. GFP/RFP ratio change, % at 20 µM;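 active = GFP/RFP ratio change of at least 30% with cell ATP level not reduced by more than half and red fluorescence within 50% of control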
#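 Assay system: HT1080 RFP-PRO-GFP cells | Dosing: 20 µM single dose, 1% DMSO | Incubation: Cells overnight before dosing, compound overnight, 37 °C, 5% CO2 | Evaluation: GFP/RFP fluorescence ratio | Control set: DMSO-only wells and HT1080 RFP-L50D-GFP cell wells as references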
# ADAM10 inh: human ADAM10 inhibitors, primary screen, biochemical, QFRET, HTS | Disintegrin and metalloproteinase domain-containing protein 10 (Homo sapiens), O14672 | recombinant ADAM10, EDANS/DABCYL FRET peptide cleavage, 3 h | inhibition, % at 7 µM | 0.62% of 370,000 active | AID 720582, 2013;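 active = inhibition above a per-campaign cutoff equal to the mean of compounds falling between control-based bounds plus 3 SD, cut at about 20% in these data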;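 also: 0% = DMSO wells while the 100% control is not disclosed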
# Target sequence (O14672 214-748 limits assumed): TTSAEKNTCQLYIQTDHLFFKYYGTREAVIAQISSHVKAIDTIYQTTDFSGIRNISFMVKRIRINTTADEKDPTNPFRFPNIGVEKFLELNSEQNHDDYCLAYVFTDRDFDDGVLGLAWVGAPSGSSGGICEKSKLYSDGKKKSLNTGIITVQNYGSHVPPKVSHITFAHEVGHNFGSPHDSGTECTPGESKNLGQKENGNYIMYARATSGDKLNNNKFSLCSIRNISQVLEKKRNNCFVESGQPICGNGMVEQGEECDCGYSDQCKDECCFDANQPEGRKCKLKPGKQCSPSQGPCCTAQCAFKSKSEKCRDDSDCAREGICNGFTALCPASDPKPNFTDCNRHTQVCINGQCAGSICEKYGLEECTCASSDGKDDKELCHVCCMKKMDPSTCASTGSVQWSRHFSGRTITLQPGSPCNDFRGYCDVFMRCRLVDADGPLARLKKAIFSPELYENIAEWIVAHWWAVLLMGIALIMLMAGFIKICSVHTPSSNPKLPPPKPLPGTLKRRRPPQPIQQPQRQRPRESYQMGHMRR
# ADAM10 confirm: human ADAM10 inhibitors, confirmation, biochemical, QFRET, triplicate; shares compounds with ADAM10 inh; ADAM10 QFRET peptide cleavage, EDANS fluorescence; inhibition, % at 6.95 µM; 1% of 2,100 active;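 active = inhibition above about 20% chosen separately for each screening run, limit read from the data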;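 also: 0% = DMSO wells and 100% = marimastat wells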
# ADAM17 ctr: ADAM17 inhibitors, counter-screen for ADAM10 exosite inhibitor project, biochemical, QFRET, high throughput; shares compounds with ADAM10 inh; ADAM17 QFRET peptide cleavage, EDANS fluorescence; inhibition, % at 6.95 µM; 0.5% of 2,100 active;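 active = mean triplicate inhibition above the solvent-only control wells' mean plus 3 SD, cut at about 12% in these data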;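 also: 0% = DMSO wells and 100% = marimastat wells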
# ADAM10 ctr: ADAM10 inhibitors, counter-screen for ADAM17 exosite inhibitor project, biochemical, FRET, human ADAM10 | shares compounds with ADAM17 inh | recombinant ADAM10, EDANS/DABCYL FRET peptide cleavage, 3 h | inhibition, % at 6.95 µM | 47% of 2,900 active;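 active = mean inhibition over the triplicate runs exceeds the activity threshold set in the earlier primary screen, cut at about 20% in these data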;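 also: 0% = DMSO wells and 100% = marimastat wells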
# ADAM17 confirm: ADAM17 inhibitors, hit retest, confirmation, biochemical, QFRET peptide cleavage; 65% of 2,900 active; shares compounds with ADAM17 inh; recombinant ADAM17, EDANS/DABCYL QFRET peptide cleavage; inhibition, % at 6.95 µM;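 active = mean inhibition across replicates above the hit cutoff set in the primary screen, cut at about 8.5% in these data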;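 also: 0% = DMSO wells and 100% = marimastat wells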
# * marks the source's active call; other numbers are inactive results; . = no result given.
SMILES,NR3A LBD binder,MPTP block,ADAM17 inh,SKN-1 block,MT1-MMP act inh,ADAM10 inh,ADAM10 confirm,ADAM17 ctr,ADAM10 ctr,ADAM17 confirm
COc1ccc(NC2=CC(=O)CC(c3ccccc3)C2)c(OC)c1 (configuration not stated),.,-0.8,-4.4,-11.0,-61.0,-7.2,.,.,.,.
NC(CCc1ccccc1)c1csc(NC(=O)Nc2ccccc2Oc2ccccc2)n1 (configuration not stated),.,6.0,14.0*,4.3,-3.1,29.3*,7.4,3.1,23.2*,12.7*
CCn1cc([N+](=O)[O-])c(C(=O)N2N=C(c3ccc4ccccc4c3)CC2c2ccccc2O)n1 (configuration not stated),-11.3,-0.3,9.1*,-13.2,-23.4,24.4*,8.2,2.5,33.2*,17.9*
COc1cccc(/C=C/C(=O)OCC(=O)Nc2ccc(S(=O)(=O)N3CCCC3)cc2)c1,-2.5,1.9,-17.6,14.2,-5.3,-61.0,.,.,.,.
COc1ccc(/C=N\NC(=O)c2ccccc2Br)cc1COc1c(F)c(F)cc(F)c1F,-6.1,0.1,8.3,1.6,6.9,12.8,.,.,.,.
Cc1cc(C(=O)COC(=O)c2ccc(O)cc2)c(C)n1CC1COc2ccccc2O1 (configuration not stated),7.3,3.4,19.7*,-6.4,-3.6,26.0*,6.7,2.7,12.9,7.7
O=C1c2ccccc2S(=O)(=O)N1CC(O)COc1ccc(Br)cc1 (configuration not stated),-2.2,1.2,4.2,-16.9,5.7,1.6,.,.,.,.
CCn1c(=O)c(=O)[nH]c2cc(C(=O)N(C)Cc3ccc(OC)c(F)c3)ccc21,0.5,-2.1,-7.8,15.7,3.7,-17.8,.,.,.,.
CCn1cc([N+](=O)[O-])c(C(=O)N2N=C(c3cccc4ccccc34)CC2c2ccccc2O)n1 (configuration not stated),1.4,-12.9,9.3*,10.4,-9.6,23.0*,6.9,1.8,29.1*,16.9*
O=c1c([N+](=O)[O-])cccn1Cc1ccccc1Cl,-1.2,-0.5,-5.8,-6.0,-6.2,-4.3,.,.,.,.
CCOC(=O)c1ccc2[nH]c3c(c2c1)CCCC3,-9.0,0.1,-3.5,3.6,0.4,6.7,.,.,.,.
CC1CCN(c2ccc(C(=O)Nc3ccc4c(c3)OCO4)cc2[N+](=O)[O-])CC1,-3.8,28.9,8.7*,17.5,0.5,20.4*,6.4,2.1,30.1*,15.6*
COc1ccc(Cc2nnc(NC(=O)Nc3ccc(F)cc3)s2)cc1,-3.4,3.5,-3.2,4.2,4.8,-0.9,.,.,.,.
C=C(C)COc1ccc(-c2[nH]ncc2-c2ccccc2OC)c(O)c1,-12.1,3.5,18.3*,13.6,2.2,29.3*,11.0,3.1,36.8*,19.1*
O=C(Nc1ccon1)Nc1cc(Cl)ccc1Cl,-10.1,0.1,4.0,24.9,-0.1,10.7,.,.,.,.
O=C(Nc1ccccc1)OC1CCC2CC1CCC2OC(=O)Nc1ccccc1 (configuration not stated),5.9,5.2,11.5*,10.5,-3.2,23.6*,9.0,3.3,38.4*,18.4*
COc1cc2c(cc1OC)C(=O)N1[C@H]3c4cc(Cl)ccc4OC[C@@H]3[C@H](c3ccccc3)[C@]1(C)C(=O)N2,-3.2,-0.5,11.7*,6.3,-21.2,28.9*,15.8,4.9,34.4*,19.2*
O=C(NCCc1ccc(F)cc1)c1ccc(Sc2ccccc2Cl)c([N+](=O)[O-])c1,.,.,-2.4,.,.,-13.6,.,.,.,.
COc1ccccc1N1CCN(C(=O)c2cn(C)c3ccc(S(=O)(=O)N4CCOCC4)cc3c2=O)CC1,1.3,-1.8,3.6,7.6,3.4,-8.0,.,.,.,.
COc1ccc(CN(C(=O)c2oc3ccccc3c2C)C2CCS(=O)(=O)C2)cc1OC (configuration not stated),-0.2,-2.0,-4.0,-33.2,-1.7,-7.6,.,.,.,.
CC(C)(C)OC(=O)[C@H](Cc1ccccc1)NC(=O)c1nc[nH]c1C(=O)NC1CCN(C(=O)OC(C)(C)C)CC1,-14.8,-0.8,10.5*,10.3,1.3,23.7*,4.7,0.8,49.9*,22.6*
COc1ccc(NC(C)C(=O)N/N=C/c2ccccc2OCc2cccc(Br)c2)cc1 (configuration not stated),-33.1,6.7,8.8*,14.8,-2.8,21.4*,11.5,3.1,48.0*,21.8*
COc1cc(OC)cc(C(=O)Nc2ccc(C(=O)NCC3CCCO3)cc2)c1 (configuration not stated),-0.2,-0.6,-5.2,-8.5,3.7,0.5,.,.,.,.
CN1/C(=C\C(=S)Nc2ccccc2)C(C)(C)c2ccccc21,0.5,5.1,2.3,29.1,16.5,-4.6,.,.,.,.
OC(c1ccccc1)c1nc(-c2csc3ccccc23)cs1 (configuration not stated),.,-1.3,16.4*,-1.8,1.7,33.1*,3.5,1.0,29.8*,15.9*
CCc1ccc(NC(=O)C(C)OC(=O)c2ccc(NS(=O)(=O)c3ccc(C)c([N+](=O)[O-])c3)cc2)cc1 (configuration not stated),12.6*,15.7,11.8*,6.9,11.7,28.7*,4.5,1.1,27.2*,17.5*

# High-throughput results deposited in PubChem BioAssay by several laboratories.
